# Values joined by “and” are separate entries in the source; they are usually repeats but may differ in a detail not shown here. Equal values may be shown once. Read-outs that look alike come from different tables or passages of the source.
# T1: h12-LOX (Homo sapiens, UniProt P18054)
# T1 sequence (P18054 1-663): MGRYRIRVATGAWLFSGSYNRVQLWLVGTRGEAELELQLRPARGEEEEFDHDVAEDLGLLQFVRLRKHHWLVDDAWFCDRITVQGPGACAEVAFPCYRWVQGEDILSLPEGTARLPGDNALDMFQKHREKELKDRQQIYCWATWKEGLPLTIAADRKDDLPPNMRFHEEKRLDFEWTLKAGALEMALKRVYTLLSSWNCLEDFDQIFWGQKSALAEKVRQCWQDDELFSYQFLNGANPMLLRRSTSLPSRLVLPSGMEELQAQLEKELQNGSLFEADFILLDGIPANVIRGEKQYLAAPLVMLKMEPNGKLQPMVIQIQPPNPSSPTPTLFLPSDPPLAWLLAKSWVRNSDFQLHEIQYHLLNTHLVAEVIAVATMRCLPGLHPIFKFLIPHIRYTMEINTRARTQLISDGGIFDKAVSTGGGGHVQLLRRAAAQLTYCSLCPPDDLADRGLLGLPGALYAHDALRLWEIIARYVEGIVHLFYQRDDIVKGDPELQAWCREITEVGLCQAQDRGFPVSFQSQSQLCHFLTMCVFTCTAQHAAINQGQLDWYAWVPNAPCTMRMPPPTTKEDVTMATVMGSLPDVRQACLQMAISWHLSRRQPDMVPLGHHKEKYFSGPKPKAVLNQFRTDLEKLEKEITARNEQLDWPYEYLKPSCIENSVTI
# T2: h15-LOX-1 (Homo sapiens, UniProt P16050)
# T2 sequence (P16050 1-662): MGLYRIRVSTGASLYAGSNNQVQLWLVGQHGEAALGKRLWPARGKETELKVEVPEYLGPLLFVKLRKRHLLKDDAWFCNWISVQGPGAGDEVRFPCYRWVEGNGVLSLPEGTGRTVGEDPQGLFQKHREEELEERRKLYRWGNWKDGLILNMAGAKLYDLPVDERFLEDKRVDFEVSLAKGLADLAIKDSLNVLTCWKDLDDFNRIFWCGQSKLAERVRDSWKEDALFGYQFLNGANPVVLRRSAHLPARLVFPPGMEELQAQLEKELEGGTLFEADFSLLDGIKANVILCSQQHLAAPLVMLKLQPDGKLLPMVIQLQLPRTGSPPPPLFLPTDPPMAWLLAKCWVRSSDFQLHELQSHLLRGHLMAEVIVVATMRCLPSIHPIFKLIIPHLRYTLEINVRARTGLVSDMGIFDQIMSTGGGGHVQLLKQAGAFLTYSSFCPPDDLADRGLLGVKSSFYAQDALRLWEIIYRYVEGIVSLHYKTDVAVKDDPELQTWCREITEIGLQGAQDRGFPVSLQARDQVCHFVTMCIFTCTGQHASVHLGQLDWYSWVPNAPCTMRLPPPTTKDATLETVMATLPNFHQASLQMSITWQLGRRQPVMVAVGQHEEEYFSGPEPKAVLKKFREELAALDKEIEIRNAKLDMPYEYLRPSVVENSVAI
# B1: h15-LOX-1 (Homo sapiens) (protein)
# chain: T2 sequence (P16050 1-662)
# B2: h12-LOX (Homo sapiens) (protein)
# chain: T1 sequence (P18054 1-663)
# Columns and labels:
# human platelets [1] = experiment: Collagen-stimulated platelet aggregation; type: cell-based; details: 10 min incubation, collagen 0.25 μg/mL
# Procedure, shortened: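 Washed human platelets were isolated by serial centrifugation and resuspended in Tyrode's buffer at 3 × 10^8/mL. They were preincubated with test compound (1–10 μM) for 10 min at 37 °C, then stimulated with 0.25 μg/mL collagen while stirring at 1100 rpm. Maximum aggregation was read as the light-transmittance change, mean ± SEM of 3–5 independent experiments. Comparison versus vehicle used one-way ANOVA with Dunnett's test.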
# h12-LOX [2] = target: T1, h12-LOX; experiment: Allosteric modulation of 14S-HpDHA epoxidation by h12-LOX; type: biochemical; details: 1 μM 14S-HpDHA
# Procedure, shortened: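 Recombinant human h15-LOX-1 (0.125 μM, 25 mM HEPES pH 7.5, 20 min) or h12-LOX (0.3 μM, pH 8.0, 1 h) reacted at room temperature with 1 μM 14S-HpDHA while oxylipin modulator was titrated (1–100 μM), or with 14S-HpDHA varied alone (1–50 μM). Products were reduced and analysed by LC-MS. Dehydration (epoxide) versus oxygenation product percentages were calculated, N = 3.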
# M2-polarized macrophages = M2-polarized macrophages challenged by inhibitor ref 44; cited from earlier work
# human platelets [3] = experiment: Ex vivo platelet incubation and lipidomics; type: cell-based; details: human platelets + DHA, with inhibitor; data not shown
# h15-LOX-1 [4] = target: T2, h15-LOX-1; experiment: Product analysis of h15-LOX-1 reactions; type: biochemical
# Procedure, shortened: (§1)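 h15-LOX-1 (0.125 μM, pH 7.5) or h12-LOX (0.300 μM, pH 8.0) was reacted in 25 mM HEPES at room temperature under ambient O2. Substrates were 10 μM DHA for 1 min (monitored at 234 nm) or 1 μM 14S-HpDHA for 20 min (h15-LOX-1) or 1 h (h12-LOX) (monitored at 270 nm). Reactions were quenched with acetic acid, spiked with d5-maresin-1, extracted into DCM and background-subtracted against a no-enzyme control. Split samples were run with or without trimethyl phosphite reduction. Products were identified by C18 LC-MS/MS (qTOF), N = 3.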
# h12-LOX [5] = target: T1, h12-LOX; experiment: Product analysis of h12-LOX reactions; type: biochemical
# Procedure, shortened: as §1
# h12-LOX [6] = target: T1, h12-LOX; experiment: Steady-state kinetics of h12-LOX
# h15-LOX-1 [7] = target: T2, h15-LOX-1; experiment: Steady-state kinetics of h15-LOX-1; details: for fold difference of kcat/KM: h15-LOX-1, kcat/KM of enzyme with DHA set to 1 (Table 5)
# h15-LOX-1 [8] = target: T2, h15-LOX-1; details: h15-LOX-1 with AA, obtained previously ref 22; cited from earlier work
# [9] = substrate: CC/C=C\C/C=C\C/C=C\C/C=C\C/C=C\C/C=C\CCC(=O)O; experiment: purified protein, by the assay type
# [10] = substrate: CCCCC/C=C\C/C=C\C/C=C\C/C=C\CCCC(=O)O; experiment: purified protein, by the assay type; details: other: h12-LOX + substrate, 25 mM HEPES pH 8.0, RT
# [11] = h12-LOX + substrate, 25 mM HEPES pH 8.0, RT
# [12] = h15-LOX-1 + substrate, 25 mM HEPES pH 7.5, RT
# [13] = other: h15-LOX-1 + substrate, 25 mM HEPES pH 7.5, RT
# [14] = other: h12-LOX + substrate, 25 mM HEPES pH 8.0, RT
molecule,measurement,setting,value
"CCCCC/C=C\C[C@H](O)/C=C/C=C\CCCCCCC(=O)O [12S-HETrE, 12S-hydroxy-8Z,10E,14Z-eicosatrienoic acid, reference compound]",concentration required to completely inhibit platelet aggregation,human platelets [1],5 to 10 µM
"CC/C=C\C/C=C\C[C@H](O)/C=C/C=C\C=C\[C@@H](O)C/C=C\CCC(=O)O [7S,14S-EZE-diHDHA, 7S,14S-dihydroxy-4Z,8E,10Z,12E,16Z,19Z-docosahexaenoic acid]",concentration required to completely inhibit platelet aggregation,human platelets [1],5 to 10 µM
"CC/C=C\C/C=C\C[C@H](O)/C=C/C=C\C/C=C\CCCCCC(=O)O [14S-HDPAω-3, 14S-hydroxy-7Z,10Z,12E,16Z,19Z-docosapentaenoic acid]",epoxidation product at end of titration,"h12-LOX [2]; titration with modulator, 72.0% at start",5.0%
O=C(Nc1ccc(F)cc1Cl)c1n[nH]c(Cl)c1Cl [BLX-3887],decrease of 14S-HDHA production,M2-polarized macrophages,45%
same,decrease of maresin production,M2-polarized macrophages,70%
COc1cccc(CNc2ccc(S(=O)(=O)Nc3nc4ccccc4s3)cc2)c1O [ML355],reduction of 14S-HDHA and 11S-HDHA production,human platelets [3],approximately 70%
"CC/C=C\C/C=C\C/C=C\C/C=C\C/C=C\C/C=C\CCC(=O)O [DHA, docosahexaenoic acid]",product profile: 11S-HpDHA (ω-12),"h15-LOX-1 [4]; h15-LOX-1 + 10 μM DHA, 1 min",12% and 12 ± 1%
same,product profile: 14S-HpDHA (ω-9),"h15-LOX-1 [4]; h15-LOX-1 + 10 μM DHA, 1 min",40 ± 1%
same,product profile: 17S-HpDHA (ω-6),"h15-LOX-1 [4]; h15-LOX-1 + 10 μM DHA, 1 min",46% and 46 ± 1%
same,product profile: 11S-HpDHA (ω-12),"h12-LOX [5]; h12-LOX + 10 μM DHA, 1 min",19% and 19 ± 3%
same,product profile: 14S-HpDHA (ω-9),"h12-LOX [5]; h12-LOX + 10 μM DHA, 1 min",81% and 81 ± 3%
same,product profile: 17S-HpDHA (ω-6),"h12-LOX [5]; h12-LOX + 10 μM DHA, 1 min",<1.0%
same,14S-HpDHA product selectivity of h12-LOX greater than that of h15-LOX-1,h12-LOX [5]; substrate DHA,2 fold
same,14S-HpDHA biosynthetic flux,"h12-LOX [6]; h12-LOX + DHA, B.F. = kcat/KM * % product",11
same,fold difference of kcat/KM,"h12-LOX [6]; h12-LOX, kcat/KM of enzyme with DHA set to 1 (Table 5)",1.0
same,kcat/KM of h12-LOX greater than that of h15-LOX-1,h12-LOX [6]; substrate DHA,39 fold
same,fold difference of 14S-HpDHA biosynthetic flux,h15-LOX-1 [7]; h15-LOX-1 + DHA,1.0
same,14S-HpDHA biosynthetic flux,"h15-LOX-1 [7]; h15-LOX-1 + DHA, B.F. = kcat/KM * % product",0.14
same,fold difference of kcat/KM,h15-LOX-1 [7],1.0
"CC/C=C\C/C=C\C[C@H](O)/C=C/C=C\C/C=C\C/C=C\CCC(=O)O [14S-HDHA, 14S-hydroxy-4Z,7Z,10Z,12E,16Z,19Z-docosahexaenoic acid]",Km,h12-LOX [6]; [11],210 ± 70 µM
same,kcat,h12-LOX [6]; [11],0.17 ± 0.03 s⁻¹
same,Km,h15-LOX-1 [7]; [12],18 ± 4 µM
same,kcat,h15-LOX-1 [7]; [12],0.57 ± 0.01 s⁻¹
same,fold difference of kcat/KM,h15-LOX-1 [7],−13
"CCCCC/C=C\C[C@H](O)/C=C/C=C\C/C=C\CCCC(=O)O [12S-HETE, 12S-hydroxy-5Z,8Z,10E,14Z-eicosatetraenoic acid, reference compound]",allosteric effect on epoxidation,h12-LOX [2]; titration of modulator,no allosteric effect
"CC/C=C\C/C=C\C[C@H](O)\C=C/C=C/C=C/[C@H](O)C/C=C\CCC(=O)O [MaR-1, 7R,14S-dihydroxy-4Z,8E,10E,12Z,16Z,19Z-docosahexaenoic acid, reference compound]",concentration required to completely inhibit platelet aggregation,human platelets [1],5 to 10 µM
"CCCCC/C=C\C/C=C\C/C=C\C/C=C\CCCC(=O)O [AA, arachidonic acid]",product profile: ω-9 oxylipin 12S-HETE / 12S-HpETE,h15-LOX-1 [4]; h15-LOX-1 + AA,10%
same,Km,h15-LOX-1 [8],2.7 ± 0.3 µM
same,kcat,h15-LOX-1 [8],5.3 ± 0.4 s⁻¹
B1,Km,[9]; [13],6.7 ± 3 µM
same,kcat,[9]; [13],2.4 ± 0.6 s⁻¹
same,kcat/Km,[9]; [13],360000 ± 100000 M⁻¹ s⁻¹
B2,Km,[9]; [14],0.90 ± 0.06 µM
same,kcat,[9]; [14],13 ± 0.2 s⁻¹
same,kcat/Km,[9]; [14],1.4e+07 ± 800000 M⁻¹ s⁻¹
same,Km,[10],0.95 ± 0.1 µM
same,kcat,[10],18 ± 0.8 s⁻¹
same,kcat/Km,[10],1.9e+07 ± 2e+06 M⁻¹ s⁻¹

# — article PMC7729281 (Biochemistry, 2020)
